Data from ChEMBL document CHEMBL1121490, “10-Piperazinyl-4H-theino[3,2-b][1,5]- and -[3,4-b][1,5]benzodiazepines as potential neuroleptics” (J Med Chem, 1980).

Assays:
Rattus norvegicus [1] = assay: Compound was evaluated for its ability to block conditioned avoidance response (CAR) in rats; Dose administered perorally is 40 mg/kg; no significant block 0-25%; assay type: functional; conditions: route oral
[2] = (§1) Lethal dose in mice after perorla administration; assay type: toxicity, organism-based; conditions: mouse, in vivo, po
Procedure, shortened: (§2)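 CFW albino mice (19–21 g), groups of three, given oral doses up to 800 mg/kg as solution or suspension. Mortality and gross behavioural changes observed over 48 h; LD50 approximated from the outcome.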

Rattus norvegicus [3] = assay: compound was evaluated for its ability to produce catalepsy activity in rats; Dose administered perorally is 50 mg/kg; assay type: functional; conditions: route oral
Procedure, shortened: (§3)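 Groups of eight Lilly Wistar rats (180–190 g) were dosed orally and checked at 0.5, 1, 1.5, 2, 3, 4 and 5 h. Front paws were placed on a 1.5-cm rod 7 cm above the table, and posture was timed up to 20 min. Release within 10 s counted as noncataleptic. Each rat was scored 0–5 by hold time. Maximum scores per animal were summed, giving a group maximum of 40.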

Mus musculus [4] = assay: Hypothermia in mice after perorla administration; assay type: functional
Procedure, shortened: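 Groups of three CFW mice were dosed orally. Rectal temperature was taken 15 min, 2.5 h and 5 h after dosing. Mean changes from each group's mean initial temperature were summed as a "temperature index". ED_min is the minimum dose (mg/kg) giving an index at least 5 lower than the control group.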

Rattus norvegicus [5] = assay: Compound was evaluated for its ability to block conditioned avoidance response (CAR) in rats; Dose administered perorally is 50 mg/kg; 31-50% block; assay type: functional; conditions: route oral
Rattus norvegicus [6] = assay: Compound was evaluated for its ability to block conditioned avoidance response (CAR) in rats; Dose administered perorally is 50 mg/kg; no significant block 0-25%; assay type: functional; conditions: route oral
Rattus norvegicus [7] = assay: compound was evaluated for its ability to produce catalepsy activity in rats; Dose administered perorally is 100 mg/kg; assay type: functional; conditions: route oral; procedure, shortened: as §3
Rattus norvegicus [8] = assay: compound was evaluated for its ability to produce catalepsy activity in rats; Dose administered perorally is 25 mg/kg; assay type: functional; conditions: route oral; procedure, shortened: as §3
Mus musculus [9] = assay: as §1; assay type: toxicity, organism-based; conditions: in vivo, po; procedure, shortened: as §2
Rattus norvegicus [10] = assay: Compound was evaluated for its ability to block conditioned avoidance response (CAR) in rats; Dose administered perorally is 25 mg/kg; 76-99% block; assay type: functional; conditions: route oral
Rattus norvegicus [11] = assay: Compound was evaluated for its ability to block conditioned avoidance response (CAR) in rats; Dose administered perorally is 5 mg/kg; no significant block 0-25%; assay type: functional; conditions: route oral
Rattus norvegicus [12] = assay: compound was evaluated for its ability to produce catalepsy activity in rats; Dose administered perorally is 20 mg/kg; assay type: functional; conditions: route oral; procedure, shortened: as §3
Rattus norvegicus [13] = assay: Compound was evaluated for its ability to block conditioned avoidance response (CAR) in rats; Dose administered perorally is 20 mg/kg; 26-30% block; assay type: functional; conditions: route oral
Rattus norvegicus [14] = assay: Compound was evaluated for its ability to block conditioned avoidance response (CAR) in rats; Dose administered perorally is 25 mg/kg; 31-50% block; assay type: functional; conditions: route oral
Rattus norvegicus [15] = assay: Compound was evaluated for its ability to block conditioned avoidance response (CAR) in rats; Dose administered perorally is 50 mg/kg; 26-30% block; assay type: functional; conditions: route oral
Rattus norvegicus [16] = assay: Compound was evaluated for its ability to produce catalepsy activity in rats; Dose administered perorally is 50 mg/kg; no significant effect (group score 0-3); assay type: functional; conditions: route oral; procedure, shortened: as §3
Rattus norvegicus [17] = assay: Compound was evaluated for its ability to block conditioned avoidance response (CAR) in rats; Dose administered perorally is 25 mg/kg;n o significant block 0-25%; assay type: functional; conditions: route oral
Rattus norvegicus [18] = assay: Compound was evaluated for its ability to block conditioned avoidance response (CAR) in rats; Dose administered perorally is 20 mg/kg; 51-75% block; assay type: functional; conditions: route oral
Procedure, shortened: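 Lilly Wistar rats (120–130 g) trained in a shuttle box to cross on a 5-s buzzer; failure to respond within 1 s of its end gave a mild shock. Only high responders used. Groups of five dosed orally 1 h 50 min before test; 10-min habituation, then 20-min session. Blockade = shocks received as % of stimuli presented.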

Rattus norvegicus [19] = assay: Compound was evaluated for its ability to block conditioned avoidance response (CAR) in rats; Dose administered perorally is 25 mg/kg; 51-75% block; assay type: functional; conditions: route oral
Rattus norvegicus [20] = species on record: Rattus norvegicus; assay: compound was evaluated for its ability to produce catalepsy activity in rats; assay type: functional; procedure, shortened: as §3
Rattus norvegicus [21] = assay: Compound was evaluated for its ability to block conditioned avoidance response (CAR) in rats; Dose administered perorally is 12.5 mg/kg; 51-75% block; assay type: functional; conditions: route oral
Rattus norvegicus [22] = assay: Compound was evaluated for its ability to block conditioned avoidance response (CAR) in rats; Dose administered perorally is 40 mg/kg; 51-75% block; assay type: functional; conditions: route oral
Rattus norvegicus [23] = assay: Compound was evaluated for its ability to block conditioned avoidance response (CAR) in rats; Dose administered perorally is 50 mg/kg; 76-99% block; assay type: functional; conditions: route oral
Rattus norvegicus [24] = assay: Compound was evaluated for its ability to block conditioned avoidance response (CAR) in rats; Dose administered perorally is 10 mg/kg; no significant block 0-25%; assay type: functional; conditions: route oral
Rattus norvegicus [25] = assay: Compound was evaluated for its ability to block conditioned avoidance response (CAR) in rats; Dose administered perorally is 10; 51-75% block; assay type: functional
Rattus norvegicus [26] = assay: Compound was evaluated for its ability to block conditioned avoidance response (CAR) in rats; Dose administered perorally is 10 mg/kg; 51-75% block; assay type: functional; conditions: route oral
Rattus norvegicus [27] = species on record: Rattus norvegicus; assay: compound was evaluated for its ability to produce catalepsy activity in rats.; assay type: functional
Procedure, shortened: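 Groups of eight Lilly Wistar rats (180–190 g) dosed orally, front paws placed on 1.5-cm rod 7 cm above table at 0.5, 1, 1.5, 2, 3, 4, 5 h. Time held recorded up to 20 min, scored 0–5 (<10 s = 0 up to >20 min = 5). Maximum score per animal summed; group maximum 40.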

Rattus norvegicus [28] = assay: Compound was evaluated for its ability to block conditioned avoidance response (CAR) in rats; Dose administered perorally is 1.25 mg/kg; 51-75% block; assay type: functional; conditions: route oral
Rattus norvegicus [29] = assay: Compound was evaluated for its ability to block conditioned avoidance response (CAR) in rats; Dose administered perorally is 50 mg/kg; 51-75% block; assay type: functional; conditions: route oral
Rattus norvegicus [30] = assay: compound was evaluated for its ability to produce catalepsy activity in rats; Dose administered perorally is 2.5 mg/kg; assay type: functional; conditions: route oral; procedure, shortened: as §3
Rattus norvegicus [31] = assay: Compound was evaluated for its ability to block conditioned avoidance response (CAR) in rats; Dose administered perorally is 2.5 mg/kg; 31-50% block; assay type: functional; conditions: route oral

Compound | LD50 [2] [mg/kg] | EDmin (Mus musculus [4]) [mg/kg] | other results
OCCCN1CCN(C2=Nc3cc(F)ccc3Nc3ccsc32)CC1 | > 400 | 200 | Activity (Rattus norvegicus [1]): 0; Activity (Rattus norvegicus [3]): 0
Fc1ccc2c(c1)N=C(N1CCNCC1)c1sccc1N2 | 400 | 50 | Activity (Rattus norvegicus [5]): 2; Activity (Rattus norvegicus [3]): 1
Cc1scc2c1Nc1ccccc1N=C2N1CCN(C)CC1 | 200 | >100 | Activity (Rattus norvegicus [6]): 0; Activity (Rattus norvegicus [7]): 0
c1ccc2c(c1)N=C(N1CCNCC1)c1cscc1N2 | > 400 | 50 | Activity (Rattus norvegicus [6]): 0; Activity (Rattus norvegicus [3]): 1
CN1CCN(C2=Nc3ccccc3Nc3cscc32)CC1 | 150 | 25 | Activity (Rattus norvegicus [8]): 1; LD50 (Mus musculus [9]): 150 mg/kg; Activity (Rattus norvegicus [10]): 4
CN1CCN(C2=NC3=CSCC3=Nc3ccccc32)CC1 | 50 | 50 | Activity (Rattus norvegicus [11]): 0
CN1CCN(C2=Nc3cc(F)ccc3Nc3cscc32)CC1 | 100 | 6.25 | Activity (Rattus norvegicus [12]): 1; Activity (Rattus norvegicus [13]): 1
CSc1ccc2c(c1)N=C(N1CCN(C)CC1)c1cscc1N2 | 400 | 25 | Activity (Rattus norvegicus [14]): 2
c1ccc2c(c1)N=C(N1CCNCC1)c1sccc1N2 | 400 | 50 | Activity (Rattus norvegicus [15]): 1; Activity (Rattus norvegicus [16]): 0
Cc1scc2c1C(N1CCN(C)CC1)=Nc1ccccc1N2 | > 400 | 50 | Activity (Rattus norvegicus [17]): 0
Fc1ccc2c(c1)N=C(N1CCNCC1)c1cscc1N2 | 600 | 100 | Activity (Rattus norvegicus [6]): 0; Activity (Rattus norvegicus [3]): 0
CN1CCN(C2=Nc3ccccc3N(C)c3cscc32)CC1 | 150 | 25 | Activity (Rattus norvegicus [5]): 2; Activity (Rattus norvegicus [3]): 0
Fc1ccc2c(c1)N=C(N1CCN(Cc3ccccc3)CC1)c1sccc1N2 | > 400 | 100 | Activity (Rattus norvegicus [6]): 0
CN1CCN(C2=Nc3cc(F)ccc3Nc3ccsc32)CC1 | > 25 | 12.5 | Activity (Rattus norvegicus [12]): 2; Activity (Rattus norvegicus [18]): 3
O=CN1CCN(C2=Nc3ccccc3N(C=O)c3cscc32)CC1 | 400 | 200 | Activity (Rattus norvegicus [6]): 0
Clc1cc2c(cc1Cl)Nc1cscc1C(N1CCNCC1)=N2 | > 800 | 200 | Activity (Rattus norvegicus [6]): 0; Activity (Rattus norvegicus [3]): 0
Clc1ccc2c(c1)N=C(N1CCNCC1)c1cscc1N2 | > 400 | 25 | Activity (Rattus norvegicus [6]): 0; Activity (Rattus norvegicus [3]): 0
CCOC(=O)N1CCN(C2=Nc3cc(F)ccc3Nc3ccsc32)CC1 | > 800 | >800 | Activity (Rattus norvegicus [15]): 1
COc1ccc2c(c1)N=C(N1CCN(C)CC1)c1cscc1N2 | 200 | 50 | Activity (Rattus norvegicus [15]): 1; Activity (Rattus norvegicus [3]): 1

Compound | LD50 [2] [mg/kg] | EDmin (Mus musculus [4]) [mg/kg] | other results
CN1CCN(C2=Nc3ccc(C(F)(F)F)cc3Nc3cscc32)CC1 | 600 | 100 | Activity (Rattus norvegicus [6]): 0; Activity (Rattus norvegicus [3]): 0
CN1CCN(C2=Nc3ccccc3Nc3ccsc32)CC1 | 100 | 25 | Activity (Rattus norvegicus [19]): 3; Activity (Rattus norvegicus [8]): 2
CN1CCN(C2=Nc3cc(Cl)ccc3Nc3ccsc32)CC1 | 50 | 6.25 | Activity (Rattus norvegicus [20]): 2; Activity (Rattus norvegicus [21]): 3
CN1CCN(C2=Nc3cc(C(F)(F)F)ccc3Nc3cscc32)CC1 | > 200 | 50 | Activity (Rattus norvegicus [22]): 3
OCCN1CCN(C2=Nc3cc(F)ccc3Nc3ccsc32)CC1 | > 400 | 25 | Activity (Rattus norvegicus [5]): 2; Activity (Rattus norvegicus [3]): 0
c1ccc(CN2CCN(C3=Nc4ccccc4Nc4ccsc43)CC2)cc1 | > 400 | 200 | Activity (Rattus norvegicus [6]): 0
CN1CCN(C2=Nc3cc(Cl)c(Cl)cc3Nc3cscc32)CC1 | 400 | 25 | Activity (Rattus norvegicus [20]): 1; Activity (Rattus norvegicus [23]): 4
OCCCN1CCN(C2=Nc3ccccc3Nc3cscc32)CC1 | > 400 | >400 | Activity (Rattus norvegicus [15]): 1
Cc1cc2c(s1)C(N1CCN(C)CC1)=Nc1cc(F)ccc1N2 | 150 | 12.5 | Activity (Rattus norvegicus [24]): 0
c1ccc(CN2CCN(C3=Nc4ccccc4Nc4cscc43)CC2)cc1 | 800 | 800 | Activity (Rattus norvegicus [6]): 0
CN1CCN(c2cccc3c2N=C2SC=CC2N=C3)CC1 (configuration not stated) | > 50 | >50 | –
CN1CCN(C2=Nc3cc(Cl)ccc3Nc3cscc32)CC1 | 75 | 3 | Activity (Rattus norvegicus [25]): 3; Activity (Rattus norvegicus [20]): 1
CN(C)CCCN1c2ccccc2Sc2ccc(Cl)cc21 [CHLORPROMAZINE] | – | 6.25 | Activity (Rattus norvegicus [26]): 3; Activity (Rattus norvegicus [20]): 1
CN1CCN(C2=Nc3cc(Cl)ccc3Nc3ccccc32)CC1 [CLOZAPINE] | – | 50 | Activity (Rattus norvegicus [27]): 2; Activity (Rattus norvegicus [18]): 3
OCCN1CCN(CC/C=C2\c3ccccc3Sc3ccc(C(F)(F)F)cc32)CC1 [E-FLUPENTIXOL] | > 400 | >400 | Activity (Rattus norvegicus [15]): 1; Activity (Rattus norvegicus [3]): 0
O=C(CCCN1CCC(O)(c2ccc(Cl)cc2)CC1)c1ccc(F)cc1 [HALOPERIDOL] | > 100 | 3 | Activity (Rattus norvegicus [20]): 3; Activity (Rattus norvegicus [28]): 3
CSc1ccc2c(c1)N(CCC1CCCCN1C)c1ccccc1S2 (configuration not stated) [THIORIDAZINE] | – | 25 | Activity (Rattus norvegicus [29]): 3; Activity (Rattus norvegicus [8]): 1
OCCN1CCN(CC/C=C2/c3ccccc3Sc3ccc(C(F)(F)F)cc32)CC1 [Z-FLUPENTIXOL] | – | 3 | Activity (Rattus norvegicus [30]): 4; Activity (Rattus norvegicus [31]): 2
